Laboratory results published in ChEMBL document CHEMBL5390247, “Aryl azoles based scaffolds for disrupting tumor microenvironment” (Bioorg Med Chem, 2023).
Active and inactive are the calls of the source. No cut-off for these calls is given here.

How the values were obtained:
[1] = test system: HT-29; assay: Immunomodulatory activity in human HT-29 cells co-cultured with interferon gamma-stimulated THP-1 cells assessed as inhibition of cell growth at 100 uM incubated for 48 hrs by flow cytometry analysis relative to control; assay type: functional
Summary of the method: (§1)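 HT-29 cells at 10^5/well seeded and grown 24 h. Medium then replaced with medium containing IFN-γ (10 ng/ml), 5 × 10^5 THP-1 cells/well and compound at 100 µM; DMSO used as control. After 48 h, THP-1 cells collected from supernatant and cancer cells by trypsinisation. Both fixed in 4% paraformaldehyde and counted by flow cytometry relative to control.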

[2] = test system: HT-29; assay: Immunomodulatory activity in human HT-29 cells co-cultured with interferon gamma-stimulated THP-1 cells assessed as cell viability at 100 uM incubated for 48 hrs by flow cytometry analysis relative to control; assay type: functional; details: read-out: Activity; summary of the method: as §1
[3] = test system: HT-29; assay: Immunomodulatory activity in human HT-29 cells co-cultured with interferon gamma-stimulated THP-1 cells assessed as relative CD-47 protein expression in membrane at 100 uM incubated for 48 hrs by flow cytometry analysis relative to control; assay type: functional
[4] = test system: HT-29; assay: Immunomodulatory activity in human HT-29 cells co-cultured with interferon gamma-stimulated THP-1 cells assessed as relative PD-L1 protein expression in membrane at 100 uM incubated for 48 hrs by flow cytometry analysis relative to control; assay type: functional
[5] = Toxicity against interferon gamma-stimulated human THP-1 monocyte cells co-cultured with human HT-29 cells assessed as reduction in cell viability at 100 uM incubated for 48 hrs by flow cytometry analysis; assay type: cell-based; details: thp-1, 48 h; summary of the method: as §1
[6] = test system: HT-29; assay: Antiproliferative activity against human HT-29 cells assessed as relative PD-L1 protein expression in membrane at 100 uM incubated for 48 hrs by flow cytometry analysis relative to control; assay type: functional
[7] = test system: HT-29; assay: Antiproliferative activity against human HT-29 cells assessed as relative VEGFR-2 protein expression in membrane at 100 uM incubated for 48 hrs by flow cytometry analysis relative to control; assay type: functional
[8] = test system: HT-29; assay: Antiproliferative activity against human HT-29 cells assessed as relative VEGFR-2 protein expression in whole cell at 100 uM incubated for 48 hrs by flow cytometry analysis relative to control; assay type: functional
[9] = test system: HT-29; assay: Antiproliferative activity against human HT-29 cells assessed as relative PD-L1 protein expression in whole cell at 100 uM incubated for 48 hrs by flow cytometry analysis relative to control; assay type: functional
[10] = test system: HT-29; assay: Antiproliferative activity against human HT-29 cells assessed as relative c-Myc protein expression at 100 uM incubated for 48 hrs by flow cytometry analysis relative to control; assay type: functional
[11] = test system: HT-29; assay: Immunomodulatory activity in human HT-29 cells co-cultured with interferon gamma-stimulated THP-1 cells assessed as reduction in number of cells at 100 uM incubated for 48 hrs; assay type: functional, cell-based; summary of the method: as §1
[12] = test system: HT-29; assay: Immunomodulatory activity in human HT-29 cells co-cultured with interferon gamma-stimulated THP-1 cells assessed as induction of morphological changes by measuring rounded cell morphology at 100 uM incubated for 48 hrs; assay type: functional, cell-based
Summary of the method: (§2)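 HT-29 cells co-cultured with IFN-γ-stimulated THP-1 cells and treated 48 h with compounds at 100 µM, with DMSO as control. Cell shrinkage and rounded morphology assessed by microscopy images.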

[13] = test system: HT-29; assay: Immunomodulatory activity in human HT-29 cells co-cultured with interferon gamma-stimulated THP-1 cells assessed as induction of morphological changes by measuring cell shrinkage at 100 uM incubated for 48 hrs; assay type: functional, cell-based; summary of the method: as §2

SMILES | inhibition at 100 µM [1] | viability at 100 µM [2] | Activity [3] | Activity [4] | Activity [5] | Activity [6] | Activity [7] | Activity [8] | Activity [9] | Activity [10] | Activity [11] | Activity [12] | Activity [13]
Cc1ccccc1Cn1nnc(-c2cccc(N)c2)n1 | > 70% | 25% | 75% | 103% | Non-Toxic | – | – | – | – | – | – | – | –
O=[N+]([O-])c1cccc(-c2nnn(Cc3cccc(Br)c3)n2)c1 | > 70% | 31% | 93% | 106% | Non-Toxic | >100% | 100% | 60% | 88% | 76% | – | – | –
Cc1ccc(Cn2cc(-c3cccc(N)c3)nn2)cc1 | – | 73% | 101% | 144% | Non-Toxic | – | – | – | – | – | – | – | –
Cc1cccc(Cn2nnc(-c3cccc([N+](=O)[O-])c3)n2)c1 | – | 42% | 73% | 166% | Non-Toxic | 65% | >100% | 84% | 97% | 89% | – | – | –
COc1cccc(Cn2cc(-c3cccc(N)c3)nn2)c1 | – | 33% | 89% | 113% | Non-Toxic | – | – | – | – | – | – | – | –
Nc1cccc(-c2cn(Cc3cccc(Br)c3)nn2)c1 | > 90% | 9% | 95% | 137% | Non-Toxic | – | – | – | – | – | – | – | –
COc1cccc(Cn2nnc(-c3cccc(N)c3)n2)c1 | – | 66% | 78% | 84% | Non-Toxic | >100% | 76% | >100% | >100% | 86% | Active | Active | Active
Cc1ccc(Cn2nnc(-c3cccc([N+](=O)[O-])c3)n2)cc1 | > 70% | 22% | 88% | 168% | Non-Toxic | 63% | >100% | 65% | 92% | 78% | – | – | –
Nc1cccc(-c2cn(Cc3ccccc3)nn2)c1 | – | 78% | 103% | 109% | Non-Toxic | – | – | – | – | – | – | – | –
COc1ccc(Cn2nnc(-c3cccc([N+](=O)[O-])c3)n2)cc1 | – | 35% | 96% | 102% | Non-Toxic | 84% | 88% | 39% | 89% | >100% | Active | Active | Active
O=[N+]([O-])c1cccc(-c2nnn(Cc3ccccc3Br)n2)c1 | – | 43% | 85% | 94% | Non-Toxic | >100% | >100% | 75% | 97% | 90% | – | – | –
Nc1cccc(-c2nnn(Cc3ccccc3)n2)c1 | – | 64% | 104% | 104% | Non-Toxic | – | – | – | – | – | – | – | –
COc1ccccc1Cn1nnc(-c2cccc(N)c2)n1 | – | 54% | 77% | 92% | Non-Toxic | 97% | 99% | >100% | >100% | 97% | Active | Active | Active
O=[N+]([O-])c1cccc(-c2nnn(Cc3ccccc3)n2)c1 | – | 32% | 71% | 150% | Non-Toxic | 66% | >100% | >100% | >100% | 82% | – | – | –
O=[N+]([O-])c1cccc(-c2nnn(Cc3cccc(Cl)c3)n2)c1 | – | 90% | 95% | 136% | Non-Toxic | >100% | 97% | >100% | 90% | >100% | – | – | –
COc1ccc(Cn2cc(-c3cccc(N)c3)nn2)cc1 | – | 40% | 82% | 113% | Non-Toxic | – | – | – | – | – | – | – | –
Cc1ccccc1Cn1nnc(-c2cccc([N+](=O)[O-])c2)n1 | – | 56% | 75% | 165% | Non-Toxic | 64% | >100% | 72% | 94% | 91% | – | – | –
Cc1cccc(Cn2cc(-c3cccc(N)c3)nn2)c1 | – | 44% | 86% | 114% | Non-Toxic | – | – | – | – | – | – | – | –
COc1ccccc1Cn1nnc(-c2cccc([N+](=O)[O-])c2)n1 | – | 65% | 85% | 93% | Non-Toxic | 89% | >100% | 55% | 92% | 86% | Active | Active | Active
COc1ccccc1Cn1cc(-c2cccc(N)c2)nn1 | – | 62% | 62% | 114% | Non-Toxic | – | – | – | – | – | – | – | –
Nc1cccc(-c2cn(Cc3ccccc3Br)nn2)c1 | – | 35% | 75% | 110% | Non-Toxic | – | – | – | – | – | – | – | –
Cc1ccccc1Cn1cc(-c2cccc(N)c2)nn1 | – | 74% | 87% | 120% | Non-Toxic | – | – | – | – | – | – | – | –
